Experimental data as given in ChEMBL document CHEMBL2057135, “Synthesis, antitubercular and antimicrobial evaluation of 3-(4-chlorophenyl)-4-substituted pyrazole derivatives” (2012).
Values after ≈ are worked out from the molar mass of the structure shown.

Experiments:
Format in all cases: functional
Pichia kudriavzevii = test: Antifungal activity against Candida krusei KCCM 11655 after 1 day; details: KCCM 11655, 24 h
Aspergillus niger = test: Antifungal activity against Aspergillus niger KCTC 1231 after 2 days; details: KCTC 1231, 48 h
Staphylococcus aureus = test: Antibacterial activity against Staphylococcus aureus ATCC 29213
[1] = tested on: Mycobacterium tuberculosis; test: Antitubercular activity against Mycobacterium tuberculosis H37Rv ATCC 27294 after 7 days by BACTEC method; details: H37Rv ATCC 27294, 168 h
Method in brief: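 Screened in vitro against M. tuberculosis H37Rv in a modified BACTEC 460 radiometric system. Test compound stocks were made at 1 mg/ml in DMSO and filter-sterilised through 0.22 µm PTFE filters. MIC was read, with rifampin as the reference agent.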

Aspergillus flavus = test: Antifungal activity against Aspergillus flavus KCCM 11899 after 2 days; details: KCCM 11899, 48 h
Cryptococcus neoformans = test: Antifungal activity against Cryptococcus neoformans KCCM 50564 after 1 day; details: KCCM 50564, 24 h
Escherichia coli = test: Antibacterial activity against Escherichia coli ATCC 25922

Row | SMILES | MIC (Pichia kudriavzevii) | MIC (Aspergillus niger) | MIC (Staphylococcus aureus) | MIC [1] | MIC (Aspergillus flavus) | MIC (Cryptococcus neoformans) | MIC (Escherichia coli)
1 | COc1cc(/C=N/NC(=O)c2cc(-c3ccc(Cl)cc3)n[nH]2)ccc1O | 12.5 µg/mL (≈ 33.7 µM) | 25 µg/mL (≈ 67.4 µM) | 0.12 µg/mL (≈ 0.324 µM) | 0.55 µg/mL (≈ 1.48 µM) | 12.5 µg/mL (≈ 33.7 µM) | 1.6 µg/mL (≈ 4.32 µM) | 0.017 µg/mL (≈ 0.0458 µM)
2 | O=C(NN1C(=O)CSC1c1ccc(O)cc1)c1cc(-c2ccc(Cl)cc2)n[nH]1 (single isomer, unassigned; (+)) | 50 µg/mL (≈ 121 µM) | 1.6 µg/mL (≈ 3.86 µM) | 0.125 µg/mL (≈ 0.301 µM) | 0.39 µg/mL (≈ 0.94 µM) | 12.5 µg/mL (≈ 30.1 µM) | 1.6 µg/mL (≈ 3.86 µM) | 0.017 µg/mL (≈ 0.041 µM)
3 | O=C(N/N=C/c1cccc([N+](=O)[O-])c1)c1cc(-c2ccc(Cl)cc2)n[nH]1 | 25 µg/mL (≈ 67.6 µM) | 25 µg/mL (≈ 67.6 µM) | 1.5 µg/mL (≈ 4.06 µM) | > 5 µg/mL | 12.5 µg/mL (≈ 33.8 µM) | 1.6 µg/mL (≈ 4.33 µM) | 0.13 µg/mL (≈ 0.352 µM)
4 | O=C(N/N=C/c1ccc(O)cc1)c1cc(-c2ccc(Cl)cc2)n[nH]1 | 100 µg/mL (≈ 293 µM) | 12.5 µg/mL (≈ 36.7 µM) | 0.35 µg/mL (≈ 1.03 µM) | 1.1 µg/mL (≈ 3.23 µM) | 50 µg/mL (≈ 147 µM) | 50 µg/mL (≈ 147 µM) | 0.012 µg/mL (≈ 0.0352 µM)
5 | COc1ccc(C2SCC(=O)N2NC(=O)c2cc(-c3ccc(Cl)cc3)n[nH]2)cc1 (racemic) | 50 µg/mL (≈ 117 µM) | 3.2 µg/mL (≈ 7.46 µM) | 0.5 µg/mL (≈ 1.17 µM) | 0.65 µg/mL (≈ 1.52 µM) | 25 µg/mL (≈ 58.3 µM) | 12.5 µg/mL (≈ 29.1 µM) | 0.04 µg/mL (≈ 0.0933 µM)
6 | O=C(NN1C(=O)CSC1c1ccccc1O)c1cc(-c2ccc(Cl)cc2)n[nH]1 (racemic) | 12.5 µg/mL (≈ 30.1 µM) | 6.3 µg/mL (≈ 15.2 µM) | 0.06 µg/mL (≈ 0.145 µM) | 0.5 µg/mL (≈ 1.21 µM) | 12.5 µg/mL (≈ 30.1 µM) | 6.3 µg/mL (≈ 15.2 µM) | 0.028 µg/mL (≈ 0.0675 µM)
7 | O=C(N/N=C/c1ccccc1Cl)c1cc(-c2ccc(Cl)cc2)n[nH]1 | 12.5 µg/mL (≈ 34.8 µM) | 12.5 µg/mL (≈ 34.8 µM) | 0.21 µg/mL (≈ 0.585 µM) | 0.36 µg/mL (≈ 1 µM) | 25 µg/mL (≈ 69.6 µM) | 3.2 µg/mL (≈ 8.91 µM) | 0.014 µg/mL (≈ 0.039 µM)
8 | O=C(NN1C(=O)[C@H](Cl)[C@H]1c1ccc(O)cc1)c1cc(-c2ccc(Cl)cc2)n[nH]1 (racemic) | 25 µg/mL (≈ 59.9 µM) | 1.6 µg/mL (≈ 3.83 µM) | 0.04 µg/mL (≈ 0.0959 µM) | 0.6 µg/mL (≈ 1.44 µM) | 12.5 µg/mL (≈ 30 µM) | 3.2 µg/mL (≈ 7.67 µM) | 0.01 µg/mL (≈ 0.024 µM)
9 | COc1ccc([C@@H]2[C@@H](Cl)C(=O)N2NC(=O)c2cc(-c3ccc(Cl)cc3)n[nH]2)cc1 (racemic) | 12.5 µg/mL (≈ 29 µM) | 3.2 µg/mL (≈ 7.42 µM) | 0.0025 µg/mL (≈ 0.0058 µM) | 1.2 µg/mL (≈ 2.78 µM) | 12.5 µg/mL (≈ 29 µM) | 1.6 µg/mL (≈ 3.71 µM) | 0.06 µg/mL (≈ 0.139 µM)
10 | COc1ccc([C@@H]2[C@@H](Cl)C(=O)N2NC(=O)c2cc(-c3ccc(Cl)cc3)n[nH]2)cc1OC (racemic) | 12.5 µg/mL (≈ 27.1 µM) | 12.5 µg/mL (≈ 27.1 µM) | 0.05 µg/mL (≈ 0.108 µM) | 1.15 µg/mL (≈ 2.49 µM) | 6.3 µg/mL (≈ 13.7 µM) | 3.2 µg/mL (≈ 6.94 µM) | 0.5 µg/mL (≈ 1.08 µM)
11 | O=C(N/N=C/c1ccc(Cl)cc1)c1cc(-c2ccc(Cl)cc2)n[nH]1 | 12.5 µg/mL (≈ 34.8 µM) | 12.5 µg/mL (≈ 34.8 µM) | 0.12 µg/mL (≈ 0.334 µM) | 1.1 µg/mL (≈ 3.06 µM) | 25 µg/mL (≈ 69.6 µM) | 1.6 µg/mL (≈ 4.45 µM) | 0.012 µg/mL (≈ 0.0334 µM)
12 | O=C(N/N=C/c1ccccc1[N+](=O)[O-])c1cc(-c2ccc(Cl)cc2)n[nH]1 | 100 µg/mL (≈ 270 µM) | 3.2 µg/mL (≈ 8.65 µM) | 8 µg/mL (≈ 21.6 µM) | > 5 µg/mL | 25 µg/mL (≈ 67.6 µM) | 1.6 µg/mL (≈ 4.33 µM) | 8 µg/mL (≈ 21.6 µM)
13 | COc1ccc(/C=N/NC(=O)c2cc(-c3ccc(Cl)cc3)n[nH]2)cc1 | 100 µg/mL (≈ 282 µM) | 12.5 µg/mL (≈ 35.2 µM) | 0.18 µg/mL (≈ 0.507 µM) | 0.85 µg/mL (≈ 2.4 µM) | 100 µg/mL (≈ 282 µM) | 50 µg/mL (≈ 141 µM) | 0.01 µg/mL (≈ 0.0282 µM)
14 | COc1cc([C@@H]2[C@@H](Cl)C(=O)N2NC(=O)c2cc(-c3ccc(Cl)cc3)n[nH]2)ccc1O (racemic) | 1.6 µg/mL (≈ 3.58 µM) | 3.2 µg/mL (≈ 7.15 µM) | 0.125 µg/mL (≈ 0.279 µM) | 0.6 µg/mL (≈ 1.34 µM) | 25 µg/mL (≈ 55.9 µM) | 12.5 µg/mL (≈ 27.9 µM) | 0.025 µg/mL (≈ 0.0559 µM)
15 | COc1ccc(/C=N/NC(=O)c2cc(-c3ccc(Cl)cc3)n[nH]2)cc1OC | 50 µg/mL (≈ 130 µM) | 25 µg/mL (≈ 65 µM) | 0.25 µg/mL (≈ 0.65 µM) | 0.37 µg/mL (≈ 0.961 µM) | 12.5 µg/mL (≈ 32.5 µM) | 12.5 µg/mL (≈ 32.5 µM) | 4 µg/mL (≈ 10.4 µM)
16 | O=C(NN1C(=O)[C@H](Cl)[C@H]1c1cccc([N+](=O)[O-])c1)c1cc(-c2ccc(Cl)cc2)n[nH]1 (racemic) | 100 µg/mL (≈ 224 µM) | 12.5 µg/mL (≈ 28 µM) | 1.2 µg/mL (≈ 2.69 µM) | 1.99 µg/mL (≈ 4.46 µM) | 50 µg/mL (≈ 112 µM) | 50 µg/mL (≈ 112 µM) | 0.33 µg/mL (≈ 0.739 µM)
17 | COc1cc(C2SCC(=O)N2NC(=O)c2cc(-c3ccc(Cl)cc3)n[nH]2)ccc1O (racemic) | 12.5 µg/mL (≈ 28.1 µM) | 1.6 µg/mL (≈ 3.6 µM) | 0.15 µg/mL (≈ 0.337 µM) | 0.65 µg/mL (≈ 1.46 µM) | 12.5 µg/mL (≈ 28.1 µM) | 1.6 µg/mL (≈ 3.6 µM) | 0.05 µg/mL (≈ 0.112 µM)
